Values after ≈ are worked out from the molar mass of the structure shown. A value given as a limit tells only on which side of the number the result lay.

For six compounds, MIC, MCC and CC50 (50% cell growth inhibitory concentration) results are on record in ChEMBL document CHEMBL1126074, “(+-)-carbocyclic 5'-nor-2'-deoxyguanosine and related purine derivatives: synthesis and antiviral properties” (1992).

Format in all cases: functional
A short description of assay [1]: Concentration required to reduce HSV-2(G) induced cytopathogenicity by 50% in ESM(embryonic skin muscle) cell cultures. As to conditions: Homo sapiens. In outline:
(§1)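 Embryonic skin muscle (ESM) cell cultures were infected at a virus input of 100 CCID50, where 1 CCID50 is the infective dose for 50% of cultures. Endpoint: concentration reducing virus-induced cytopathogenicity by 50%.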

Assay [2] in a line: Concentration required to reduce vesicular stomatitis virus(VSV) induced cytopathogenicity by 50% in ESM(embryonic skin muscle) cell cultures. As to conditions: Homo sapiens. In outline: as §1
In general terms: Cytopathic effects are the visible damage that an infection or toxin causes in cultured cells.

The nature of assay [3]: Concentration required to reduce HSV-1 thymidine kinase deficient (TK-)(B2006) induced cytopathogenicity by 50% in ESM(embryonic skin muscle) cell cultures. As to conditions: Homo sapiens. In outline:
as §1

The nature of assay [4]: Concentration required to reduce vaccinia virus(VV) induced cytopathogenicity by 50% in ESM(embryonic skin muscle) cell cultures. As to conditions: Homo sapiens. In outline: as §1
A short description of assay [5]: Concentration required to reduce HSV-1(KOS) induced cytopathogenicity by 50% in ESM(embryonic skin muscle) cell cultures. Particulars: Homo sapiens. In outline: as §1
The nature of assay [6]: Concentration required to reduce HSV-1 thymidine kinase deficient (TK-)(VMW 1837) induced cytopathogenicity in by 50% ESM(embryonic skin muscle) cell cultures. As to conditions: Homo sapiens. A digest of the protocol: as §1
The nature of assay [7]: Concentration required to cause a microscopically detectable alteration of normal ESM cell morphology. As to conditions: Homo sapiens.
The subject of assay [8] is HEL. As to the kind of experiment: Concentration required to reduce varicella zoster virus(VZV)OKA plaque formation by 50% at 20 plaque forming units(PFU) in human embryonic lung (HEL) cell cultures.
For assay [9], the system named is HEL. Nature of the assay: Concentration required to reduce CMV (Davis) plaque formation by 50% at 100 plaque forming units(PFU) in human embryonic lung (HEL) cell cultures. A digest of the protocol:
(§2)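 Human embryonic lung (HEL) cell cultures were infected with 20 or 100 plaque forming units of CMV, as specified per column. Endpoint: concentration reducing plaque formation by 50%.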

In assay [10] the test system is HEL. As to the kind of experiment: Concentration required to reduce varicella zoster virus (VZV)YS-TK-PFU plaque formation by 50% in human embryonic lung (HEL) cell cultures.
Assay [11] has as its system HEL. Nature of the assay: Concentration required to reduce CMV(Davis) plaque formation by 50% at 20 plaque forming units(PFU) in human embryonic lung (HEL) cell cultures. In outline:
as §2

Assay [12] has as its system HEL. Nature of the assay: Concentration required to reduce VZV-07/1-TK- plaque formation by 50% in human embryonic lung (HEL) cell cultures.
Assay [13] has as its system HEL. Nature of the assay: Concentration required to reduce CMV(AD-169) plaque formation by 50% in human embryonic lung (HEL) cell cultures. In outline: as §2
Assay [14] relates to HEL. Nature of the assay: Concentration required to reduce human embryonic lung (HEL) cell growth by 50%. As to conditions: read-out: MCC.
Assay [15] concerns HEL. Nature of the assay: Concentration required to reduce VZV-YS/R-TK- plaque formation by 50% in human embryonic lung (HEL) cell cultures.

As to `NC(=O)c1ncn([C@@H]2O[C@H](CO)[C@@H](O)[C@H]2O)n1` [RIBAVIRIN], the MIC in [1] was over 400 µg/mL; in assay [2], 150 µg/mL (≈ 614 µM); in assay [3], 300 µg/mL (≈ 1230 µM); in [4], 70 µg/mL (≈ 287 µM); in [5], over 400 µg/mL; in [6], 40 µg/mL (≈ 164 µM). For the same compound, in assay [7], the MCC is over 400 µg/mL.

For `Nc1nc(N)c2ncn([C@H]3C[C@@H](O)[C@@H](O)C3)c2n1`, the MIC in assay [8] is 70 µg/mL (≈ 280 µM); in assay [9], 70 µg/mL (≈ 280 µM); in assay [1], 200 µg/mL (≈ 799 µM); in assay [2] it was over 200 µg/mL; in assay [10] it was 200 µg/mL (≈ 799 µM); in assay [3] it was 100 µg/mL (≈ 400 µM). Moreover, the MIC in assay [4] was over 150 µg/mL; in assay [5], over 200 µg/mL; in assay [11], 70 µg/mL (≈ 280 µM); in assay [12], 70 µg/mL (≈ 280 µM); in assay [6] it was 150 µg/mL (≈ 599 µM); in [13] it was 70 µg/mL (≈ 280 µM). In addition, in assay [15], the MIC came to 89 µg/mL (≈ 356 µM). Besides, the CC50 (50% cell growth inhibitory concentration) in assay [14] is 139 µg/mL (≈ 555 µM). In [7], this compound gave an MCC of over 400 µg/mL.

On to `Nc1nc2c(ncn2COC(CO)CO)c(=O)[nH]1` [GANCICLOVIR], for which the MIC is 3 µg/mL (≈ 11.8 µM) in [8], 0.3 µg/mL (≈ 1.18 µM) in [9] and 0.8 µg/mL (≈ 3.13 µM) in assay [11].

Take `Nc1ncnc2c1ncn2[C@H]1C[C@@H](O)[C@@H](O)C1`: the MIC was 24 µg/mL (≈ 102 µM) in assay [8]; 200 µg/mL (≈ 850 µM) in [9]; over 200 µg/mL in assay [1]; over 200 µg/mL in assay [2]; 25 µg/mL (≈ 106 µM) in assay [10]; 70 µg/mL (≈ 298 µM) in assay [3]. The MIC is over 100 µg/mL in [4]; over 200 µg/mL in assay [5]; 200 µg/mL (≈ 850 µM) in [11]; 24 µg/mL (≈ 102 µM) in assay [12]; 100 µg/mL (≈ 425 µM) in assay [6]; 200 µg/mL (≈ 850 µM) in [13]. Also, the MIC in [15] turned out to be 47 µg/mL (≈ 200 µM). For the same compound, in [14], the CC50 (50% cell growth inhibitory concentration) is 110 µg/mL (≈ 468 µM). The compound further yielded an MCC in [7] of over 400 µg/mL.

Regarding `Nc1nc(O)c2ncn([C@H]3C[C@@H](O)[C@@H](O)C3)c2n1`, the MIC in assay [8] is 90 µg/mL (≈ 358 µM); in assay [9], 250 µg/mL (≈ 995 µM); in assay [1] it was 300 µg/mL (≈ 1190 µM); in [2], over 400 µg/mL; in assay [10], 91 µg/mL (≈ 362 µM); in assay [3] it was 300 µg/mL (≈ 1190 µM). Further, the MIC amounted to 300 µg/mL (≈ 1190 µM) in [4]; 300 µg/mL (≈ 1190 µM) in assay [5]; 270 µg/mL (≈ 1070 µM) in assay [11]; 164 µg/mL (≈ 653 µM) in assay [12]; 150 µg/mL (≈ 597 µM) in assay [6]; 250 µg/mL (≈ 995 µM) in assay [13]. Moreover, the MIC in assay [15] was 192 µg/mL (≈ 764 µM). In addition, the CC50 (50% cell growth inhibitory concentration) in [14] is 196 µg/mL (≈ 780 µM). The compound also returned an MCC in assay [7] of over 400 µg/mL.

With `O=c1[nH]c(=O)n([C@H]2C[C@H](O)[C@@H](CO)O2)cc1/C=C/Br` [BRIVUDINE], the MIC is 0.001 µg/mL (≈ 0.003 µM) in assay [8]; 10 µg/mL (≈ 30 µM) in assay [1]; over 400 µg/mL in [2]; 0.0007 µg/mL (≈ 0.0021 µM) in assay [10]; 100 µg/mL (≈ 300 µM) in assay [3]; 1 µg/mL (≈ 3 µM) in assay [4]. Besides, the MIC is 0.07 µg/mL (≈ 0.21 µM) in assay [5], over 10 µg/mL in [12], 10 µg/mL (≈ 30 µM) in assay [6] and over 10 µg/mL in assay [15]. In [7], this compound had an MCC of over 400 µg/mL.
